# Screening results deposited in PubChem BioAssay by Johns Hopkins Ion Channel Center.
# MrgX1 antag: blocks BAM8-22 activation of human MrgX1 receptor | B-score at 10 µM | MRGX1-HEK293 calcium flux, Fluo-4, BAM8-22 antagonism; hits give low values | Q96LB2 | 310,000 compounds, 1.3% hits;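 active means calcium-response B-score plate-corrected more than 3 library SD below zero, starting fluorescence within 5 deviations, no agonist response on first addition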;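 further: peak minus trough fluorescence over baseline after final BAM8-22 challenge near maximal dose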
# Target sequence (Q96LB2 whole entry, looked up): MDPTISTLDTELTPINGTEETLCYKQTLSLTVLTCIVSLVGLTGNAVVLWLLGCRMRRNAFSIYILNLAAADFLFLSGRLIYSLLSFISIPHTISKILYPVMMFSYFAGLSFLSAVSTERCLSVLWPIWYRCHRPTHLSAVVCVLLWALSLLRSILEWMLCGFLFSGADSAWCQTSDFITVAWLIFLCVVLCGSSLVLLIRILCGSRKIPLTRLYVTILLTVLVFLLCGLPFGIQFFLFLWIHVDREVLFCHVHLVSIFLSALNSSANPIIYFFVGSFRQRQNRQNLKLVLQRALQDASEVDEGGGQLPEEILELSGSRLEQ
# MrgX1 ag: human MrgX1 receptor agonism, primary screen; AID 588627; MrgX1-HEK293 cells, Fluo-4 calcium fluorescence, agonist mode; hits give high values; 310,000 compounds, 0.44% hits; Q96LB2; B-score at 10 µM;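 active means calcium response B-score plate-corrected fluorescence ratio at least 3 library SD, with starting fluorescence B-score inside 5 SD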
#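 Test system: HEK293 cells stably expressing human MrgX1 receptor; Input: fifteen thousand cells per well; Dosing: compound delivered in addition one of three; Schedule: overnight seeding, then 1 h dark dye loading; Technique: Fluo-4 NW calcium fluorescence; Measure: B-scored fluorescence response ratio; Controls: positive and negative controls per plate.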
# RGS4 inh: human RGS4 inhibition; P49798; HEK293 M3R/RGS4 inducible, Fluo-4 calcium flux; hits give high values; triggered by carbachol at its EC20; B-score at 10 µM; 310,000 compounds, 0.45% hits;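 active means B-score, a plate-corrected calcium signal, over three deviations above library mean, with baseline fluorescence within five deviations of library mean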;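 further: RGS4 expression induced by doxycycline in cells with stable M3 receptor; B-score is computed from the integrated fluorescence ratio over baseline after carbachol; higher B-score means a larger calcium signal and so more RGS4 inhibition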
# MrgX1 allo act: human MrgX1 positive allosteric modulation, primary screen | MrgX1-HEK293, Fluo-4 calcium flux, FDSS; hits give high values | B-score at 10 µM | 310,000 compounds, 0.63% hits;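 active means plate-corrected calcium response at least 3 library SD above typical, normal starting fluorescence, not activating the receptor alone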;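 further: compound read alongside a low EC10 to EC30 dose of BAM8-22 agonist; peak minus trough fluorescence over baseline measured at the second addition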
# RGS4 pot: potentiators or activators of RGS4 | HEK293 M3R/inducible RGS4, carbachol calcium flux Fluo4; hits give low values | B-score at 10 µM | 310,000 compounds, 0.92% hits | AID 463111;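 active means B-score of the integrated calcium signal more than 4 SD below the library mean, with starting fluorescence not abnormally high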;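 further: negative B-score means reduced calcium response which marks RGS4 activation or potentiation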
#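 Assay system: Inducible-RGS4 HEK293 cells carrying M3 receptor | Schedule: Compound preincubation 20 min at room temperature before agonist | Signal: Kinetic calcium fluorescence imaging with Fluo4-AM dye, 2 µM | Read-out basis: B score from integrated fluorescence ratio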
# Active calls of the source: *; i = inactive; . = no result given. Hits are enriched below; roughly 3.5% of the tested compounds scored in any of these assays.
SMILES,MrgX1 antag,MrgX1 ag,RGS4 inh,MrgX1 allo act,RGS4 pot
CC(C)c1nn2c(N)c(/C=C3\C=Nc4ccccc43)c(=O)nc2s1,i,i,i,13.2*,i
O=C(NCC1CCCN1S(=O)(=O)c1cccs1)c1ccccc1 (configuration not stated),i,i,i,i,i
Cc1ccc(S(=O)(=O)N[C@H](C(=O)Oc2ccc3c(C(F)(F)F)cc(=O)oc3c2)c2ccccc2)cc1,i,28.6*,i,i,i
O=C(CSc1ncn[nH]1)Nc1ccc(Cl)c(Cl)c1,i,i,i,i,i
CCC(C(=O)Nc1cccnc1Cl)c1ccccc1 (configuration not stated),i,i,i,i,i
COC(=O)c1cc(OC)c(OC)cc1NC(=S)NC(=O)c1ccco1,i,i,i,i,i
COc1cc(C2NC(=O)NC(O)(C(F)(F)F)C2C(=O)c2ccc(Cl)cc2)ccc1O (configuration not stated),i,i,.,i,.
CCOC(=O)c1c(N)sc2c(OCC)c(Br)ccc12,i,i,i,i,i
Cc1ccc(CN2CCN(Cc3ccccc3)C(CCO)C2)s1 (configuration not stated),i,i,i,i,i
CCCCCCCCCCCCCCCC[N+](C)(C)CCN(Cc1ccc(OC)cc1)c1ncccn1,i,55.8*,.,i,.
COc1ccccc1NS(=O)(=O)c1ccc(O)c(C(=O)OCc2cccc([N+](=O)[O-])c2)c1,-6.52*,i,i,i,i
CC(C)CCOc1ccc(C(=O)NCC(c2ccco2)N(C)C)cc1 (configuration not stated),i,i,i,i,-7.5*
COc1ccc(C(=O)CN2C(=O)NC3(CCCc4ccccc43)C2=O)cc1 (configuration not stated),i,i,i,i,-7.5*
COc1ccc(/C=C2\OC(=S)N(C)C2=O)cc1,i,i,i,i,i
O=C(Cn1c(=O)n(-c2ccccc2)c(=O)n1CC(=O)N1CCCCC1)N1CCCCC1,i,36*,i,i,i
O=[N+]([O-])c1ccc(OCCCCN2CCCCC2)cc1,i,i,i,i,-7.63*
COC(=O)c1[nH]c2ccc(Br)cc2c1NC(=O)CN1CCCc2ccccc21,i,i,i,i,i
c1ccc(Sc2ccccn2)cc1,i,i,i,i,i
O=C(NNC(=S)NC(=O)c1cccc([N+](=O)[O-])c1)c1ccc(Br)cc1,i,92.9*,i,i,-8.28*
CCOCCCn1c(=S)[nH]c2cc(C(=O)N3CCN(c4ccccc4)CC3)ccc2c1=O,i,i,i,i,i
O=C(NC(=S)NNC(=O)c1cccs1)c1ccco1,i,28.5*,i,i,i
Cc1ccc(-n2cc(CN3CCCN(C=O)CC3)c(-c3ccc(F)cc3)n2)cc1,i,i,i,10.6*,i
OC[C@H]1O[C@@H](n2cnc3c(NC4CCCC4)ncnc32)[C@H](O)[C@@H]1O,i,i,i,i,i
NN(Cc1ccccc1)C(=S)Nc1ccc(Cl)c(Cl)c1,i,i,i,i,i
CCn1ccnc1CN(C)Cc1cn(-c2ccccc2)nc1-c1ccc(OC)cc1F,i,i,i,i,i
CN1CCN(C2=Cc3ccccc3Sc3cc(F)c(Cl)cc32)CC1,i,i,i,i,-10.4*
CC1CCN(CCCCOc2ccc([N+](=O)[O-])cc2)CC1,i,i,i,i,-7.31*
CCOC(=O)c1cnc2c(cnn2C)c1Oc1ccc(OC)cc1,i,i,i,i,i
CN(C)CCCNC(=O)/C(=C\c1ccc(-c2ccc(Br)cc2)o1)NC(=O)c1ccccc1,i,i,i,i,i
Cc1nn(C)c(C)c1/C=N/N=C1\CCC2C3CCc4cc(O)ccc4C3CCC12C (configuration not stated),-5.64*,i,i,i,i
